High-throughput results (PubChem BioAssay)
Lmaj promast – reduces viability of Leishmania major promastigotes | AID 1063 | 200,000 compounds, 9% hits | resazurin fluorescence viability | inhibition, % at 10 µM; in the data active = inhibition above about 50%;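 also: promastigotes grown with compound for 44 hours at 28 °C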
HCT116 PTEN-null – growth suppressors of cells with PTEN tumor suppressor deletion. HCT116 PTEN-null viability, CellTiter-Glo, 60 h; active compounds read low. viability, % at 10 µM. 140,000 compounds, 1.2% hits;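 active = viability at or below a set limit, 4 SD under the median of all tested compounds, cut at about 3.7% in these data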;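 also: PTEN knockout HCT116 line with beta catenin targeted HCT116 as companion control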
HCT116 bCat-KO – beta-catenin-lacking colon tumor cell growth suppression. HCT116 beta-catenin knockout viability, CellTiter-Glo, 60 h; active compounds read low. viability, % at 10 µM. 140,000 compounds, 1.5% hits;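 active = viability at or under a set limit, the compound median less 4 SD, cut at about 6% in these data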;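 also: 0% = Hyamine 1622 control at 20 µM and 100% = untreated cell control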
Dynein cargo inh – blocks dynein driven cargo transport along microtubules | z-score, hits read low | 3617.4 mouse cells, GR-EGFP nuclear translocation imaging; test concentration mostly 20 µM; stimulated with dexamethasone, 1 µM; active compounds read low | 220,000 compounds, 0.47% hits;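 active = plate z-score of nuclear minus cytoplasmic receptor signal below a set negative limit, without overly bright fluorescence or cell loss, cut at about -3.5 in these data, passing the limit was not always enough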;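 also: z-score of nuclear minus cytoplasmic ring GR-EGFP intensity difference per well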
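Buffer or medium: tet-free medium with charcoal-stripped serum / Also added: dexamethasone agonist, 1.0 µM final, for 30 min / Timing: induction 48 h, compound 1 h, agonist 30 min / Measured by: high-content fluorescence imaging after fixation / Read-out: nuclear-to-cytoplasmic GR-EGFP distribution per well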
Autophagy HCS – alters autophagy in cells. MEF GFP-LC3 puncta imaging; test concentration mostly 10 µM. calls only at 10 µM (by protocol). 190,000 compounds, 0.98% hits. AID 463193;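 active = percentage of spot-positive cells more than 3 SD above its plate mean, without a fluorescence outlier flag or 80% toxicity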;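 also: spot-positive cell cutoff set from DMSO-treated cells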
Starred values were filed as active, the others as inactive; i = inactive; / = no result shown; + = active, no number. Rows were chosen to be rich in hits. Some 9.2% of all compounds tested hit in one or more screens of this group.

SMILES	Lmaj promast	HCT116 PTEN-null	HCT116 bCat-KO	Dynein cargo inh	Autophagy HCS
Cc1cccc(C2CC(c3ccc(Br)cc3)Nc3nc(N)nn32)c1 (stereo not given)	73*	62	58	-1.3	i
Cn1c(/C=N/c2nc3ccccc3[nH]2)nc2ccccc21	100*	96	81	0.24	i
CCCC(=O)OCC(=O)NCc1ccc(Cl)cc1	-15	/	/	0.7	i
CCc1ccc2oc(-c3ccc(OC)cc3)cc(=Nc3cccc(C(=O)O)c3)c2c1	0	/	/	-0.38	i
COc1ccc2[nH]c(=O)c(COC(=O)c3ccco3)cc2c1	-5	97	98	0.015	i
O=C(CSc1nc2ccccc2o1)N1c2ccccc2Sc2ccccc21	82*	84	78	-0.012	i
CCOC(=O)c1cc(-c2csc(Nc3c(C)cc(C)cc3C)n2)on1	/	/	/	-0.19	/
O=C1c2[nH]nc(-c3ccccc3O)c2C(c2cccc(Cl)c2)N1Cc1ccco1 (stereo not given)	79*	49	62	-1.3	i
Cn1ncc2c(=O)n(CC(=O)NC34CC5CC(CC(C5)C3)C4)cnc21	10	98	90	-0.14	i
Cc1[nH]nc2c1C(c1ccc(-c3ccc(Cl)cc3)o1)C(C#N)=C(N)O2 (stereo not given)	100*	0.7*	1.3*	0.7	i
COc1ccc(C(=O)Nc2ccc(S(=O)(=O)N3CCc4ccccc43)cc2)cc1	54*	14	11	0.58	i
Cc1ccc(-n2sc3ccccc3c2=O)cc1S(=O)(=O)N1CCCCC1	89*	34	56	-0.85	i
Cc1occc1C(=O)NNC(=O)c1ccc(Br)o1	-10	/	/	-0.31	i
CCOC(=O)C1=NN(c2ccc(Cl)cc2)C(=O)C1	/	/	/	0.051	/
O=C(CCn1ccnc1)Nc1nc2ccccc2[nH]1	-4	/	/	-0.15	i
COc1cccc(-c2cc(C(F)(F)F)c3c(N)c(C#N)sc3n2)c1	-1	83	93	-0.77	i
CCN1C(=O)C(O)(CC(=O)c2cccc(-n3cccc3)c2)c2ccccc21 (stereo not given)	0	/	/	-1.2	i
Cn1c(=O)c2c(SCc3cccnc3)nc(CC(C)(C)C)nc2n(C)c1=O	91*	69	77	0.01	i
COc1ccc(NC(=O)c2ccc([N+](=O)[O-])cc2[N+](=O)[O-])c(OC)c1	6	/	/	0.3	i
O=C(COC(=O)c1cccc(NS(=O)(=O)c2ccc(F)c(F)c2)c1)NC(=O)NC1CCCCC1	82*	75	83	0.26	i
Cc1ccc(S(=O)(=O)Nc2ccccn2)cc1[N+](=O)[O-]	0	/	/	0.46	i
c1ccc(N2CCCCC2)c(Nc2nc3ccccc3n3cnnc23)c1	/	/	/	-0.63	/
CN(CCNC(=O)CN1CCN(Cc2ccccc2Cl)C1=O)Cc1ccccc1	59*	91	87	-0.3	i
COc1ccccc1NS(=O)(=O)c1cccc(NC(=O)NC2CCCCC2)c1	99*	83	81	0.025	i
N#Cc1c2n(c3c(N)ncnc13)CCCCC2	/	/	/	0.44	/
SMILES	Lmaj promast	HCT116 PTEN-null	HCT116 bCat-KO	Dynein cargo inh	Autophagy HCS
Clc1ccc(SCCCCn2ccnc2)cc1	100*	63	53	-0.38	i
CCC12CN3CC(CC)(CN(C1)C3c1c(O)ccc3ccccc13)C2=O (stereo not given)	-7	94	95	0.066	+
CN1CCN(CC(=O)N(C)c2nc(-c3ccccc3)cs2)CC1	94*	88	86	1.2	i
CCOc1cc(/C=N/NC(=O)Cn2nc([N+](=O)[O-])cc2C)cc(Br)c1OCc1ccccc1C	5	2.1*	1.5*	-0.27	i
O=[N+]([O-])c1cccc(S(=O)(=O)c2ccc(N3CCCCC3)c([N+](=O)[O-])c2)c1	6	54	51	-1.3	i
CC(C)(C)c1ccc(C(=O)Nc2ccc(Cl)cc2)cc1	1	94	90	2.1	i
N/C(=N\OC(=O)CSc1ccccc1)c1ccc([N+](=O)[O-])cc1	64*	104	94	0.54	i
C#CCN(CC=C)C(=O)CCc1nnc(COc2ccccc2)o1	-8	/	/	-0.57	i
COc1cc(OC)cc(N(C(=O)CNC(=O)c2cccs2)C(C(=O)NCC2CCCO2)c2ccc(OC)c(OC)c2)c1 (stereo not given)	-3	/	/	0.12	i
Cc1cccc(N2C(=O)CC(N3CCN(Cc4ccc5c(c4)OCO5)CC3)C2=O)c1 (stereo not given)	-3	98	99	-0.65	i
COc1ccc(N(CC(=O)Nc2cccc(OC)c2)S(=O)(=O)c2c(C)nn(C)c2C)cc1	57*	95	99	0.0066	i
COc1cccc(/C=N\NC(=O)c2ccc(Cn3cc(Br)c([N+](=O)[O-])n3)o2)c1O	100*	/	/	-1.1	i
CSc1cccc(NC(=S)N2CCC(N(C)C3CCCCCC3)CC2)c1	88*	/	/	-0.13	i
CSc1ccccc1NC(=O)CN1CCN(Cc2ccccc2)CC1	-3	/	/	0.62	i
N#C/C(=C\c1cn(CCOc2ccccc2)c2ccccc12)C(=O)NCC1CCCO1 (stereo not given)	23	80	81	-0.067	i
Cc1cccc2c1NC(=O)C21N2CCCC2C(C(=O)c2ccc3ccccc3c2)C12C(=O)Nc1ccccc12 (stereo not given)	/	/	/	0.56	/
COc1ccc(CN2CCOCC2)cc1Br	-3	81	87	-0.34	i
CCN(CCC(=O)Nc1cc([N+](=O)[O-])ccc1OC)Cc1ccccc1	67*	73	75	-0.79	i
Cc1cc(NC(=O)CCCn2cnc([N+](=O)[O-])n2)no1	2	/	/	0.16	i
CC(C)c1ccccc1NC(=O)COc1ccc(C(=O)NCCc2ccccc2)cc1	71*	82	85	-0.32	i
Cc1ccc(Oc2nc(CN3CCOCC3)nc3sc4c(c23)CCC(C)C4)cc1 (stereo not given)	76*	63	63	-1.9	i
CC(C)C(c1nnnn1Cc1ccccc1)N(Cc1ccco1)Cc1cccs1 (stereo not given)	21	82	80	-0.14	i
Cc1ccc2cc(CN(Cc3ccc4c(c3)OCO4)Cc3nnnn3Cc3ccco3)c(=O)[nH]c2c1C	68*	74	87	0.57	i
Cn1c(SCC(=O)N2CCCc3ccccc32)nnc1-c1ccccc1	-6	114	86	0.7	i
CCN(CC)S(=O)(=O)c1ccc(C)c(NC(=S)N2CCN(Cc3ccc4c(c3)OCO4)CC2)c1	96*	/	/	-0.73	i
CC(C)Cn1c2c(c(=O)[nH]c1=O)C(NS(=O)(=O)c1ccc(Cl)cc1)(C(F)(F)F)C(=O)N2 (stereo not given)	/	/	/	-0.65	/
C/C=N\NC(=O)CNC(=O)CNC(=O)c1ccccc1	-2	/	/	-0.58	i
Cc1ccc(N2CCN(/N=C/c3ccccc3)CC2)cc1	-1	/	/	-0.16	i
O=C1/C(=N/n2cnnc2)c2ccccc2N1Cc1ccccc1	85*	22	13	-0.11	i
